In the library only some 12% were active in any assay of this set; here they are far more common.
Arbovirus anti – antivirals against arbovirus infection, primary screen, cell-based, full library, 10K replicate subset. arbovirus infection cell-based antiviral screen. inhibition, % at 10 µM. 200,000 tested, 0.37% active. AID 1251, 2008; in the data active = inhibition above about 30%
CHOP inh – inhibitors of CHOP promoter induction, primary screen, cell-based, unfolded protein response, luciferase reporter; CHO-K1 CHOP-promoter luciferase, tunicamycin-induced, 15-18 h; 220,000 tested, 3.8% active; inhibition, % at 10 µM;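 active = compounds that reduced the stress-induced luciferase reporter signal by more than about 70% of percent inhibition, limit read from the data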;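 note: 0% = tunicamycin plus vehicle and 100% = wells without tunicamycin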
Rad51 HR inh – human RAD51 strand exchange inhibitors, primary screen, biochemical, fluorescence. DNA repair protein RAD51 homolog 1 (Homo sapiens), Q06609. hRad51 DNA strand exchange, fluorescence dequenching. inhibition, % at 10 µM. 200,000 tested, 0.085% active;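 active = inhibition above 40% at the single screening dose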;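 note: 0% = DMSO control wells and 100% = blanks with heterologous ssDNA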
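Assay system: Human Rad51 nucleoprotein filaments preassembled on unlabelled ssDNA | Reagent: Donor/quencher-labelled 47-bp dsDNA substrate | Doses: One concentration, 10 µM final | Times: 37 °C 15-min filament assembly, 30-min compound preincubation, 15-min exchange | Technique: Fluorescein emission 520 nm, excitation 485 nm | Benchmarks: Plate control and blank wells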
PKD1 inh – inhibitors of human PKD1 kinase, biochemical, fluorescence polarization; inhibition, % (test concentration not listed); 200,000 tested, 0.056% active; Serine/threonine-protein kinase D1 (Homo sapiens), Q15139; PKD1 kinase fluorescence polarization assay; AID 797, 2007
Target sequence (Q15139 whole entry, looked up): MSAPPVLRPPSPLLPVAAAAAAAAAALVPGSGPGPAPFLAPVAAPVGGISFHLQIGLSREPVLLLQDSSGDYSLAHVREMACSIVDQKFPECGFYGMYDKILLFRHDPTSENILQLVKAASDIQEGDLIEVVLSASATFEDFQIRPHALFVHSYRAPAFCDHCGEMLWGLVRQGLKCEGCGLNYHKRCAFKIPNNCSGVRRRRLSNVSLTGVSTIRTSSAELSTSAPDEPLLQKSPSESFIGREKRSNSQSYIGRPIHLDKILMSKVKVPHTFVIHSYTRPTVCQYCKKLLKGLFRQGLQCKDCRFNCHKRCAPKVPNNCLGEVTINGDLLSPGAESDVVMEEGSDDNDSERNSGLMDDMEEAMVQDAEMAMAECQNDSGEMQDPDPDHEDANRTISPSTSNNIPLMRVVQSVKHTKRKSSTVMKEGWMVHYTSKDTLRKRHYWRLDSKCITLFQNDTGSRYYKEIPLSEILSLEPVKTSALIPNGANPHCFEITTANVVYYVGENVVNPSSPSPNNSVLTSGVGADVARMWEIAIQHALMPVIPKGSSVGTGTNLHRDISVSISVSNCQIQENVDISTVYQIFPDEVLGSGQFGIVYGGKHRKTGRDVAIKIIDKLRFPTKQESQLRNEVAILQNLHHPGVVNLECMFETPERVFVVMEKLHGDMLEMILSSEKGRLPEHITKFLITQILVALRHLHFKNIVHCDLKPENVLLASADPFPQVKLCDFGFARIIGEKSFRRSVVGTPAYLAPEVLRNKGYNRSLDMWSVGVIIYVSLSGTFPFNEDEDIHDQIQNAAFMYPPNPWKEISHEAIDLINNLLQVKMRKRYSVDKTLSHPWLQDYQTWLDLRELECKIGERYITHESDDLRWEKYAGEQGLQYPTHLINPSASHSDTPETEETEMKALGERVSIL
Wee1 stabilizer – Wee1 degradation inhibitors, primary screen, cell-based, HeLa, Wee1K328M-luciferase, luminescence; 220,000 tested, 1.2% active; HeLa Luc-Wee1K328M stability; 100% = proteasome inhibitor MG132 effect; AID 1321, 2008; Wee1-like protein kinase (Homo sapiens), P30291; reporter increase, % at 5 µM;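 active = activation above the mean of all tested compounds plus 3 SD, set per screening run, cut at about 8.8% in these data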;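 note: cells exposed to compound for 20 h before luminescence read; 0% = DMSO alone and 100% = MG132 at 30 µM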
L major viab – Leishmania major promastigote growth inhibition, primary screen. Leishmania major promastigotes, resazurin fluorescence viability. inhibition, % at 10 µM. 200,000 tested, 9% active. AID 1063, 2008;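 note: promastigotes grown with compound for 44 hours at 28 °C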
CHOP confirm – retest of CHOP induction inhibitors, confirmation, cell-based | inhibition, % at 10 µM | CHO-CHOP promoter luciferase reporter, tunicamycin-induced, luminescence | 2,100 tested, 45% active | shares compounds with CHOP inh;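 active = mean of three repeat readings of reporter signal inhibition above a set limit, cut at about 70% in these data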;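 note: 0% = tunicamycin plus vehicle and 100% = wells lacking tunicamycin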
An asterisk follows results filed as active; . = not tested or not shown. Cut-off read from the data, not from the text of the source, unless noted: active = inhibition above about 50%; inactive = the rest.

SMILES	Arbovirus anti	CHOP inh	Rad51 HR inh	PKD1 inh	Wee1 stabilizer	L major viab	CHOP confirm
C=CCOc1c(Br)cc(/C=N/n2c(CC)n[nH]c2=S)cc1Br	8.0	107.5*	5.4	-1.1	1.3	-4.9	-6.9
OCCC1CN(Cc2ccc(Oc3ncccn3)cc2)CCN1C1CCCCC1 (stereo unspecified)	.	0.7	.	.	-2.9	.	.
CCCc1cc(=O)[nH]c(SCC(=O)c2ccc(S(=O)(=O)N3CCCC3)cc2)n1	9.8	1.8	2.6	6.5	-4.0	19.6	.
CC(C)Cn1c(N)c(C(=O)COC(=O)CCc2nc3ccccc3s2)c(=O)n(C)c1=O	1.0	41.4	-11.3	-7.8	-0.8	2.5	.
Nc1cc(Cl)ccc1Oc1ccc(Cl)cc1	-7.3	96.1*	-5.5	-3.9	-0.3	14.1	134.1*
CC(C)=CCc1c(O)c(CC=C(C)C)c2c(c1O)C(=O)CC(c1ccc(O)cc1)O2 (stereo unspecified)	-4.7	101.0*	-5.4	-3.6	-1.4	28.1	72.9*
Cc1ccc(C2(c3ccc(C)cc3)CC2C(=O)Nc2ccc([N+](=O)[O-])cc2O)cc1 (stereo unspecified)	-28.6	107.1*	-3.4	-1.5	-2.0	100.1*	77.7*
N#CCNc1ccc([N+](=O)[O-])cc1C#N	.	7.8	-1.6	.	3.0	.	.
COc1ccccc1NC(=O)Cn1c(CCC(=O)O)ccc1-c1ccccc1	3.1	-12.3	-0.7	-5.7	-2.2	-6.0	.
CCc1ccc(N=c2c([N+](=O)[O-])nn(-c3ccc4c(c3)OCCO4)n2O)cc1	-9.9	8.9	-84.0	-3.9	-0.6	48.8	.
CC(=O)N(c1ccc2oc(=O)sc2c1)S(=O)(=O)c1ccccc1	-9.2	0.0	-11.2	0.6	-0.2	-2.5	.
Cc1nc2c(ccc3nc(NC(=O)c4ccc5c(c4)OCCO5)sc32)s1	18.2	99.8*	-1.0	7.5	1.5	62.6*	43.2
CC1(C)COC(c2cc([N+](=O)[O-])ccc2Cl)=N1	4.1	19.0	4.0	1.4	0.0	-0.2	.
COc1ccc(C)cc1S(=O)(=O)NC1CCCCC1C (stereo unspecified)	2.6	11.5	-1.4	-2.4	0.8	-2.7	.
O=C(CCCN1C(=O)/C(=C/c2cccs2)SC1=S)Nc1ccccn1	-4.2	32.2	10.1	11.8	4.5	4.4	.
O=C(O)CC1(CC(=O)NCc2cc(F)cc3c2OCOC3)CCCCC1	.	3.1	11.0	.	-0.9	.	.
COc1ccc(OC)c(-c2cc(C(=O)N3CCCc4ccccc43)no2)c1	1.7	58.7	0.2	3.2	-0.5	24.3	.
Cn1ncc2c(O/N=C(\N)c3ccc(C(C)(C)C)cc3)ncnc21	.	98.9*	.	.	-0.9	.	85.4*
CCCCc1nc2ccccc2c(=O)n1NC(=O)c1c(O)c2ccccc2n(C)c1=O	5.8	98.0*	-4.5	-2.2	8.3	73.1*	92.0*
CCOC(=O)c1cnc(-n2nc(C)cc2C)nc1NCCc1ccccc1	-41.5	101.1*	2.2	-3.4	-4.7	99.5*	-8.2
CCC1CCc2c(sc(NC(=O)c3ccoc3C)c2C(N)=O)C1 (stereo unspecified)	3.5	102.4*	1.8	-8.8	0.7	9.1	102.3*
COc1ccccc1C(=O)OCC(=O)c1cccc([N+](=O)[O-])c1	-0.1	43.6	.	11.0	0.9	-13.6	.
O=C(Nc1ncc2c(n1)CC(c1ccco1)CC2=O)c1ccccc1 (stereo unspecified)	3.1	-18.8	.	2.1	-0.6	1.4	.
Cc1ccc(-n2sc3ccccc3c2=O)cc1	-21.1	105.7*	-0.2	0.7	2.5	42.6	30.0
O=C1C=C(c2ccccc2)C(=O)N1Nc1ccccc1	-6.2	107.3*	-6.8	10.0	-2.6	-7.2	-6.5
SMILES	Arbovirus anti	CHOP inh	Rad51 HR inh	PKD1 inh	Wee1 stabilizer	L major viab	CHOP confirm
Fc1ccc(-n2c(CN3CCCCC3)n[nH]c2=S)cc1	5.3	4.2	10.3	-4.6	-1.3	-5.4	.
O=C(Nc1ccccc1-c1nc2ccccc2[nH]1)c1sc2ccccc2c1Cl	-34.4	96.6*	2.7	-1.6	-3.0	46.0	105.8*
CCCn1c(=S)[nH]c2cc(C(=O)N3CCc4ccccc4C3)ccc2c1=O	-3.2	101.9*	-10.6	-5.1	1.4	-4.5	14.2
CC(=O)Oc1cc2oc(=O)c3c(c2cc1Cl)CCC3	7.2	99.2*	3.0	-7.0	-0.9	-3.9	6.2
CCOC(=O)c1cc(C)nc(Sc2ccc(C)cc2)c1C#N	.	2.2	4.1	.	-0.4	.	.
CCOC(=O)/C=c1\s/c(=C\c2sccc2C)c(=O)n1CC(=O)NCc1ccc(C)cc1	-8.5	99.4*	.	0.2	2.2	-6.5	20.4
O=C(Nc1cccc(F)c1)N(Cc1ccc(Cl)cc1)CC(O)C(F)(F)F (stereo unspecified)	-44.9	109.0*	34.3	-8.0	8.2	100.6*	103.7*
COc1ccc(C(=O)c2sc3nc(C)cc(-c4cccs4)c3c2N)cc1OC	12.3	35.6	-63.8	-4.3	-1.9	6.3	.
COc1c(C(=O)NNC(=O)c2ccccc2Cl)csc1Br	.	-18.7	6.6	.	0.5	.	.
Cc1ccsc1C(=O)OCC(=O)N1CCc2ccccc2C1	2.0	10.7	2.6	4.1	-1.2	-9.1	.
O=C(/C=C/c1cccc(Br)c1)NCc1ccncc1	2.4	-9.8	0.9	-2.9	2.6	2.0	.
Cn1c(=O)c2ncn(CC(=O)Nc3nc(-c4ccc(Cl)cc4)cs3)c2n(C)c1=O	9.7	99.6*	-7.6	-3.1	-2.6	0.6	60.9
O=[N+]([O-])c1cc(S(=O)(=O)C(F)(F)F)ccc1Sc1nc2ccccc2s1	-32.8	106.8*	-4.6	-12.0	0.1	100.6*	-27.8
CCC(CC)c1nnc(NC(=O)c2cc(-c3ccccc3)nc3ccccc23)s1	2.5	8.9	-3.4	-9.6	1.9	-4.6	.
COc1cc(OC)cc(-c2nc3ccccc3c(=O)n2OC(=O)c2ccc(Br)cc2)c1	15.0	105.6*	3.0	12.3	0.8	50.2*	111.6*
Cc1ccc(N(CC(=O)N2CCc3ccccc32)S(=O)(=O)c2cccs2)cc1	0.0	35.3	-1.0	5.3	0.0	7.5	.
Cc1ccc(N=Cc2c(O)n(-c3ccc4c(c3)OCO4)c(=O)c3ccccc23)cc1	4.1	101.8*	3.6	3.7	-2.2	3.3	-145.1
O=C(CCC(=O)Nc1nnc(C2CCCCC2)s1)NCc1ccccc1	.	17.8	.	.	1.5	.	.
COc1ccc(CCN2C(=O)c3[nH]nc(-c4ccccc4O)c3C2c2cccc(Cl)c2)cc1 (stereo unspecified)	-32.4	104.4*	-4.5	-4.1	-0.5	100.5*	88.0*
